For series [1], the target named is Voltage-gated inwardly rectifying potassium channel KCNH2 (Homo sapiens, UniProt Q12809). The experiment in a line: Binding affinity to human ERG.
Series [2] addresses C-C chemokine receptor type 2 (Homo sapiens, UniProt P41597). The experiment in a line: Binding affinity to CCR2 receptor (unknown origin).
Series [3] can be described thus: Cmax in rat at 10 mg/kg, po. Type of series: ADME, organism-based. Further details: dose 10 mg/kg, route oral. To be noted: in vivo. The method in brief:
(§1)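 Rat pharmacokinetics after a single oral dose of 10 mpk given in 0.5% methocel. Maximum plasma concentration and plasma exposure (AUC) were taken from the plasma concentration–time profile.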

Series [4] in a line: AUC in rat at 10 mg/kg, po. Type of series: ADME, organism-based. Further details: dose 10 mg/kg, route oral. To be noted: plasma. The procedure, abridged: as §1
The target in the next series is hERG (KCNH2) (Homo sapiens, UniProt Q12809). The experiment in a line: Inhibition of human ERG at 3 uM by patchxpress assay.

Each structure is given as a SMILES string.

Broadly, the IC50 is the concentration that gives 50% inhibition. Read a high IC50 as lower potency. The Cmax is the highest concentration seen after dosing. The AUC is the area under the concentration-time curve, a measure of exposure. As usually defined, the inhibition is how much of the control response was suppressed. Lower therefore signals a weak effect.

Sequence of Voltage-gated inwardly rectifying potassium channel KCNH2 (Q12809 whole entry): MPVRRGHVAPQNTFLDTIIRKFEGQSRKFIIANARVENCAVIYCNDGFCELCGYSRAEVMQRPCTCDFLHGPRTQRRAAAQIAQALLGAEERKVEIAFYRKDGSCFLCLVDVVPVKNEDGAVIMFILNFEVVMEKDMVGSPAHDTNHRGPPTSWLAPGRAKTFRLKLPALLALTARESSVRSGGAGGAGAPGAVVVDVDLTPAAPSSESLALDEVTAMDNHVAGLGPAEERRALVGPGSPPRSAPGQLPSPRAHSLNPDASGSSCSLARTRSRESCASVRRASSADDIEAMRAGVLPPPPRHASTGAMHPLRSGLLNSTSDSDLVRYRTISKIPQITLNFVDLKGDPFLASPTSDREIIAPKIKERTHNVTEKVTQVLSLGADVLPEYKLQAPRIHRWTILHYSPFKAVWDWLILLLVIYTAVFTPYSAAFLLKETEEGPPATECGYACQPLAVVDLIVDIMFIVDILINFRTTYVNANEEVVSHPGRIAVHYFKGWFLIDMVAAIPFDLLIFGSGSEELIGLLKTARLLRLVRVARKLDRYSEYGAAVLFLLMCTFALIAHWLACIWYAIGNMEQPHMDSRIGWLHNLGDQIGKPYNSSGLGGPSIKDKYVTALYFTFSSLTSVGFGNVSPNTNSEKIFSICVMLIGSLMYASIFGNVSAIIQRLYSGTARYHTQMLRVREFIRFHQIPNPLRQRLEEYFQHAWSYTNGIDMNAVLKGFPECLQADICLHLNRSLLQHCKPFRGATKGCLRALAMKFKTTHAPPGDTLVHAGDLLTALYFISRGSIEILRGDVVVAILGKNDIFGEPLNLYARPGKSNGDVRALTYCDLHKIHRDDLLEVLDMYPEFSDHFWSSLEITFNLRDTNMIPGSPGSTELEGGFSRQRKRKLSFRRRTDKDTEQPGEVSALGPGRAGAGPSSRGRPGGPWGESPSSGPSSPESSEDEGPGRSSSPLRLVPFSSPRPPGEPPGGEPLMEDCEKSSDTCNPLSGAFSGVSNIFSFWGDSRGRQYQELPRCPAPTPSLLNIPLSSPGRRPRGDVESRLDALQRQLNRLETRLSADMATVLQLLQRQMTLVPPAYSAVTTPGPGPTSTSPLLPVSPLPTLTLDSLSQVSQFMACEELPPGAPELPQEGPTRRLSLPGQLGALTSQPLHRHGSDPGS
Sequence of C-C chemokine receptor type 2 (P41597 whole entry): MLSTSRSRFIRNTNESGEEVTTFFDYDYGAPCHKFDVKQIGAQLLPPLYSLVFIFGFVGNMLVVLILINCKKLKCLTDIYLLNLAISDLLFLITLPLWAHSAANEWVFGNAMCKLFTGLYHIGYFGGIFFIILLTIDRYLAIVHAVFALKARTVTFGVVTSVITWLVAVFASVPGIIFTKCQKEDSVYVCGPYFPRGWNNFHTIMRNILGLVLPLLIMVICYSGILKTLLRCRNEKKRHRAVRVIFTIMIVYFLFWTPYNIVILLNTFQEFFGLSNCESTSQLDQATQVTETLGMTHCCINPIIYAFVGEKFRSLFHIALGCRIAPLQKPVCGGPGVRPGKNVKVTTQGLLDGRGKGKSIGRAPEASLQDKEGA
Sequence of hERG (KCNH2) (Q12809 whole entry): as the sequence (Q12809 whole entry) above

Consider `COC1COCCC1N[C@@H]1C[C@H]2CN(C(N)=O)C[C@@]2(C(=O)N2CCc3ncc(C(F)(F)F)cc3C2)C1` (mixture of isomers), for which the values for the IC50 in series [1] and in series [2] were more than 50 µM and 0.064 µM, respectively. The compound further returned a Cmax in series [3] of 0.0706 µg/mL. This compound also showed an area under the curve (AUC) in series [4] of 0.074 µg·h/mL.
Regarding `CNC(=O)N1C[C@@H]2C[C@@H](NC3CCOCC3OC)C[C@]2(C(=O)N2CCc3ncc(C(F)(F)F)cc3C2)C1` (mixture of isomers), the IC50 was more than 50 µM in series [1] and 0.077 µM in series [2].
The like results for `COC1COCCC1N[C@@H]1C[C@H]2CN(C(=O)NC(C)C)C[C@@]2(C(=O)N2CCc3ncc(C(F)(F)F)cc3C2)C1` (mixture of isomers) were, in that order, more than 50 µM and 0.41 µM.
The like results for `COC1COCCC1N[C@@H]1C[C@H]2CN(C(=O)NCc3ccccc3)C[C@@]2(C(=O)N2CCc3ncc(C(F)(F)F)cc3C2)C1` (mixture of isomers) were, in that order, more than 50 µM and 0.057 µM.
The like results for `COC1COCCC1N[C@@H]1C[C@H]2CN(/C(N)=N\C#N)C[C@@]2(C(=O)N2CCc3ncc(C(F)(F)F)cc3C2)C1` (mixture of isomers) were, in that order, more than 50 µM and 0.037 µM.
Take `COC(=O)N1C[C@@H]2C[C@@H](NC3CCOCC3OC)C[C@]2(C(=O)N2CCc3ncc(C(F)(F)F)cc3C2)C1` (mixture of isomers): the IC50 in series [1] is more than 50 µM; in series [2] it was 0.41 µM.
`COC1COCCC1N[C@@H]1C[C@H]2CN(C(=O)Oc3ccccc3)C[C@@]2(C(=O)N2CCc3ncc(C(F)(F)F)cc3C2)C1` (mixture of isomers): the results for the IC50 in series [1] and in series [2] were more than 50 µM and 0.56 µM, respectively.
For the compound `COC1COCCC1N[C@@H]1C[C@H]2CN(C(=O)OCc3ccccc3)C[C@@]2(C(=O)N2CCc3ncc(C(F)(F)F)cc3C2)C1` (mixture of isomers), the IC50 in series [1] was more than 50 µM; in series [2] it was 0.118 µM.
For `COC1COCCC1N[C@@H]1C[C@H]2CN(C(=O)OCC(C)(C)C)C[C@@]2(C(=O)N2CCc3ncc(C(F)(F)F)cc3C2)C1` (mixture of isomers) the same measures were more than 50 µM and 0.059 µM.
For `COC1COCCC1N[C@@H]1C[C@H]2CN(C(=O)OCC(C)C)C[C@@]2(C(=O)N2CCc3ncc(C(F)(F)F)cc3C2)C1` (mixture of isomers) the same measures were more than 50 µM and 0.035 µM.
The like results for `COCCOC(=O)N1C[C@@H]2C[C@@H](NC3CCOCC3OC)C[C@]2(C(=O)N2CCc3ncc(C(F)(F)F)cc3C2)C1` (mixture of isomers) were, in that order, more than 50 µM and 0.082 µM.
In series [2], `COC1COCCC1N[C@@H]1C[C@H]2CN(C(=O)OCC3CCOCC3)C[C@@]2(C(=O)N2CCc3ncc(C(F)(F)F)cc3C2)C1` (mixture of isomers) registered an IC50 of 0.032 µM.
As for `COC1COCCC1N[C@@H]1C[C@H]2CN(C(=O)OCCC3CCOCC3)C[C@@]2(C(=O)N2CCc3ncc(C(F)(F)F)cc3C2)C1` (mixture of isomers), the figures for the IC50 in series [1] and in series [2] were more than 50 µM and 0.031 µM, respectively. Also, the peak level in series [3] (Cmax) was 0.145 µg/mL. The inhibition at 3 µM against hERG (KCNH2) stood at 7.3%. In series [4], this compound showed an AUC of 0.427 µg·h/mL.
For the compound `COC1COCCC1N[C@@H]1C[C@H]2CN(C(=O)OCCNC(C)=O)C[C@@]2(C(=O)N2CCc3ncc(C(F)(F)F)cc3C2)C1` (mixture of isomers), the results for the IC50 in series [1] and in series [2] were more than 50 µM and 0.045 µM, respectively.
For `COC1COCCC1N[C@@H]1C[C@H]2CN(C(=O)OCCN3CCCC3)C[C@@]2(C(=O)N2CCc3ncc(C(F)(F)F)cc3C2)C1` (mixture of isomers) the same measures were more than 50 µM and 0.033 µM.
The like results for `COC1COCCC1N[C@@H]1C[C@H]2CN(C(=O)OCCN3CCOCC3)C[C@@]2(C(=O)N2CCc3ncc(C(F)(F)F)cc3C2)C1` (mixture of isomers) were, in that order, more than 50 µM and 0.041 µM.
On to `COC1COCCC1N[C@@H]1C[C@H]2CNC[C@@]2(C(=O)N2CCc3ncc(C(F)(F)F)cc3C2)C1` (mixture of isomers), for which the IC50 in series [1] is more than 50 µM.
Same read-out and setting: next, `COC1COCCC1N[C@@H]1C[C@H]2CN(C)C[C@@]2(C(=O)N2CCc3ncc(C(F)(F)F)cc3C2)C1` (mixture of isomers): more than 50 µM.
As to `CCN1C[C@@H]2C[C@@H](NC3CCOCC3OC)C[C@]2(C(=O)N2CCc3ncc(C(F)(F)F)cc3C2)C1` (mixture of isomers), the figures for the IC50 in series [1] and in series [2] were 42.6 µM and 0.629 µM, respectively.
In the case of `COC1COCCC1N[C@@H]1C[C@H]2CN(C(C)C)C[C@@]2(C(=O)N2CCc3ncc(C(F)(F)F)cc3C2)C1` (mixture of isomers), the IC50 was more than 50 µM in series [1] and 1.21 µM in series [2].
`COC1COCCC1N[C@@H]1C[C@H]2CN(C3CC3)C[C@@]2(C(=O)N2CCc3ncc(C(F)(F)F)cc3C2)C1` (mixture of isomers) registered an IC50 in series [2] of 0.18 µM. That is a sub-micromolar value.
Consider `COC1COCCC1N[C@@H]1C[C@H]2CN(C3COC3)C[C@@]2(C(=O)N2CCc3ncc(C(F)(F)F)cc3C2)C1` (mixture of isomers), for which the values for the IC50 in series [1] and in series [2] were more than 50 µM and 0.126 µM, respectively.
For `COC1COCCC1N[C@@H]1C[C@H]2CN(c3ccccc3)C[C@@]2(C(=O)N2CCc3ncc(C(F)(F)F)cc3C2)C1` (mixture of isomers) the same measures were 22.9 µM and 0.062 µM.
Turning to `COC1COCCC1N[C@@H]1C[C@H]2CN(c3nccs3)C[C@@]2(C(=O)N2CCc3ncc(C(F)(F)F)cc3C2)C1` (mixture of isomers), the values for the IC50 in series [1] and in series [2] were more than 50 µM and 0.152 µM, respectively.
The like results for `COC1COCCC1N[C@@H]1C[C@H]2CN(C(C)=O)C[C@@]2(C(=O)N2CCc3ncc(C(F)(F)F)cc3C2)C1` (mixture of isomers) were, in that order, more than 50 µM and 0.395 µM.
Compound `COC1COCCC1N[C@@H]1C[C@H]2CN(C(=O)/C=C/c3ccccc3)C[C@@]2(C(=O)N2CCc3ncc(C(F)(F)F)cc3C2)C1` (mixture of isomers) returned an IC50 in series [1] of 24.1 µM.
Consider `COC1COCCC1N[C@@H]1C[C@H]2CN(C(=O)/C=C/C(C)(C)C)C[C@@]2(C(=O)N2CCc3ncc(C(F)(F)F)cc3C2)C1` (mixture of isomers), for which the IC50 is more than 50 µM in series [1] and 0.068 µM in series [2].
As to `COC1COCCC1N[C@@H]1C[C@H]2CN(C(=O)C#CC3CC3)C[C@@]2(C(=O)N2CCc3ncc(C(F)(F)F)cc3C2)C1` (mixture of isomers), the IC50 in series [1] was found to be 49.6 µM; in series [2], 0.087 µM.

These data come from ChEMBL document CHEMBL3112390, “Discovery and SAR of 5-aminooctahydrocyclopentapyrrole-3a-carboxamides as potent CCR2 antagonists” (Bioorg Med Chem Lett, 2014).
